{
  "source": "ChEMBL document CHEMBL3112425",
  "about": "“Design, synthesis, and structure-activity relationship studies of a potent PACE4 inhibitor” (J Med Chem, 2014)",
  "key": {"LNCaP": {"tested_on": "LNCaP", "experiment": "Cytotoxicity against human LNCAP cells after 72 hrs by MTT assay", "type": "functional, cell-based", "outline": "(§1)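 Prostate cancer cells were kept in RPMI 1640 at 37 °C, 5% CO2, with 5% FBS for DU145 and 10% FBS for LNCaP and PC3. After 24 h, medium was changed and peptides added at various concentrations, up to 350 μM. Viability was read by MTT after 72 h treatment. IC50 from dose–response curves, triplicate, mean ± SEM.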"}, "[1]": {"biological_target": "T1, Neuroendocrine convertase 2 (Homo sapiens, UniProt P16519)", "T1 sequence (P16519 whole entry)": "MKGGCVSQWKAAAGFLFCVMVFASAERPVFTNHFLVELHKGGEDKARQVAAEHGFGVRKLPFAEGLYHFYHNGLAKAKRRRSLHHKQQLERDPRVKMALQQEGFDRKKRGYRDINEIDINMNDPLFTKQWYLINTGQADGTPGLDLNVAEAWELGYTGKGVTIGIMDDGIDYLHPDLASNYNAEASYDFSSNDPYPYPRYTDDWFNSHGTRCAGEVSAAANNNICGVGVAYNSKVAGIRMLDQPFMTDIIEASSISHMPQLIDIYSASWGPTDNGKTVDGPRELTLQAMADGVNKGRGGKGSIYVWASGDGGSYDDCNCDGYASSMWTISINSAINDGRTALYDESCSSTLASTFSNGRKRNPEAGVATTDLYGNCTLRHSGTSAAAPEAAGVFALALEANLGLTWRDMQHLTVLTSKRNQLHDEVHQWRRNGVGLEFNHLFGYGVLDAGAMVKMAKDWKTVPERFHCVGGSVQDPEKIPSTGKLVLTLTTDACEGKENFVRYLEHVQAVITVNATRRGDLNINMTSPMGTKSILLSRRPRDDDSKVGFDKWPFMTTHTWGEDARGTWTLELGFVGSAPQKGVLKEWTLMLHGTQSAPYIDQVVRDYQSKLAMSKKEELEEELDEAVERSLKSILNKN", "experiment": "Inhibition of human PC2 expressed in drosophila schneider 2 cells using pyroGlu-Arg-Thr-Lys-Arg-AMC as substrate after 1 hr", "outline": "(§2)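 Human enzymes were expressed in Drosophila S2 cells and purified. Fluorogenic pyroGlu-RTKR-AMC was used at fixed concentration with varied inhibitor, 37 °C over 1 h. Buffers: furin, 100 mM Hepes pH 7.5, 1 mM CaCl2, 1 mM β-mercaptoethanol, 1.8 mg/mL BSA; PACE4 and PC7, 20 mM Bis-Tris pH 6.5, 1 mM CaCl2, 1.8 mg/mL BSA; PC2, same buffer at pH 5.7. Ki from IC50 (Cheng–Prusoff), or apparent Ki (Morrison) for tight binders. Triplicate, mean ± SD.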"}, "[2]": {"biological_target": "T2, Proprotein convertase subtilisin/kexin type 6 (Homo sapiens, UniProt P29122)", "T2 sequence (P29122 whole entry)": "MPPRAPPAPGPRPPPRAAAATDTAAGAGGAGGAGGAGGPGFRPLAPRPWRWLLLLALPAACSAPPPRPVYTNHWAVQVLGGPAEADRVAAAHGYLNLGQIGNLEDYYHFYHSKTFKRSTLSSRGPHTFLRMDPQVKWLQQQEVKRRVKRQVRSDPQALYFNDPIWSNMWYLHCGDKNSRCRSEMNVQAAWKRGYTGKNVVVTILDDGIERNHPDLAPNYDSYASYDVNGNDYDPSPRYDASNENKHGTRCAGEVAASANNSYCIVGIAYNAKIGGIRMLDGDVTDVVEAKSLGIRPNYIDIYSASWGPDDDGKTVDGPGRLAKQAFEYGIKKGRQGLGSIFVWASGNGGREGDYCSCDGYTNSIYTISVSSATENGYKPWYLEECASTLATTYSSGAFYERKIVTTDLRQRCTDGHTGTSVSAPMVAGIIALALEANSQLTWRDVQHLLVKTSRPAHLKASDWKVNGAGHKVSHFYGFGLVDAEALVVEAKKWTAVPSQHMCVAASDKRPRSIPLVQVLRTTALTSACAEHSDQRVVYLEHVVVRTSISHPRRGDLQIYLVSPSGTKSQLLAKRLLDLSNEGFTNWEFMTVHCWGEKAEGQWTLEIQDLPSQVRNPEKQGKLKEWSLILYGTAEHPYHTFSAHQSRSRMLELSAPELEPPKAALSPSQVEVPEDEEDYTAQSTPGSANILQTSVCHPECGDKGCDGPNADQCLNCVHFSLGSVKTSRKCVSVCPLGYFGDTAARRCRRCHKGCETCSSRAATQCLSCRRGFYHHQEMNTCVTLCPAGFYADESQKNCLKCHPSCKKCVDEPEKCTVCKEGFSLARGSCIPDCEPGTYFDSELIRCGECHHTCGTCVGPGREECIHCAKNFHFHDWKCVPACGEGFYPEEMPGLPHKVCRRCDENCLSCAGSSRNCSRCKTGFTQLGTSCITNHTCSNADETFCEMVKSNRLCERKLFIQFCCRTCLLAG", "experiment": "Inhibition of human recombinant PACE4 expressed in drosophila schneider 2 cells using pyroGlu-Arg-Thr-Lys-Arg-AMC as substrate after 1 hr", "outline": "as §2"}, "Plasma": {"tested_on": "Plasma", "experiment": "Drug degradation in CD-1 mouse plasma at 0.5 ug/uL after 30 mins by MALDI-TOF MS analysis", "type": "ADME, cell-free", "details": "0.5 h; call rule not given here", "outline": "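For fragment mapping, 100 μg peptide was incubated in murine plasma at 37 °C. At each time point, plasma samples were quenched with 3% TFA. Proteins were precipitated with 2 volumes acetonitrile and centrifuged at 17 000g. Supernatants were analyzed by MALDI-TOF MS for C-terminally truncated fragments.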"}, "[3]": {"experiment": "Half life in CD-1 mouse plasma at 0.5 ug/uL by RP-HPLC analysis", "type": "ADME, cell-free", "outline": "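Peptides at 0.5 μg/μL were incubated at 37 °C in heparinized plasma pooled from mixed-sex CD1 mice. At each time point the reaction was stopped with 1 M guanidinium-HCl, then acetonitrile, and proteins were spun out. Supernatant peptide AUC (RP-HPLC) was compared with non-incubated samples. Half-life came from a one-phase decay fit. Run ≥3 times, duplicate per time point.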"}, "PC-3": {"tested_on": "PC-3", "experiment": "Cytotoxicity against human PC3 cells after 72 hrs by MTT assay", "type": "functional, cell-based", "details": "PC-3, 72 h", "outline": "as §1"}, "DU-145": {"tested_on": "DU-145", "experiment": "Cellular uptake in human DU145 cells after 1 hr by propidium iodide staining-based FACS analysis", "type": "ADME, cell-based", "details": "du-145, 1 h", "outline": "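FITC-βAla-labelled peptides at 10 μM were given to DU145 cells for 1 h in serum-free RPMI. Cells were collected, then washed twice with 0.05% trypsin (5 min, 37 °C) to strip membrane-bound peptide. Propidium iodide (10 μg/mL, 2 min) excluded damaged cells. FACS read 10 000 events/sample as geometric mean fluorescence, against untreated-cell autofluorescence.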"}},
  "note": "Peptide text beside a SMILES is read from it. * marks the point of attachment. X1 = N=C(N)NC/C=C/CN*",
  "data": [
    {"smiles": "CC(=O)N[C@@H](CC(C)C)C(=O)N[C@@H](CC(C)C)C(=O)N[C@@H](CC(C)C)C(=O)N[C@@H](CC(C)C)C(=O)N[C@@H](CCCNC(=N)N)C(=O)N[C@H](C(=O)N[C@@H](CCCCN)C(=O)NC/C=C/CNC(=N)N)C(C)C", "note": "(Ac-LLLLRVK-X1)", "values": [
      {"measurement": "IC50", "setting": "LNCaP", "value": 70, "unit": "µM"},
      {"measurement": "Ki", "setting": "[1]", "value": 0.0017, "unit": "µM"},
      {"measurement": "Ki", "setting": "[2]", "value": 0.0053, "unit": "µM"},
      {"measurement": "Stability", "setting": "Plasma", "value": "Unstable"},
      {"measurement": "half-life at 0.5 ug/uL", "setting": "[3]", "value": 7.2, "unit": "h"},
      {"measurement": "IC50", "setting": "PC-3", "value": 200, "unit": "µM"},
      {"measurement": "Drug uptake", "setting": "DU-145", "value": "Active"}
    ]}
  ]
}
